# Assay results taken from ChEMBL document CHEMBL1140302, “Pyrrolo[1,5]benzoxa(thia)zepines as a new class of potent apoptotic agents. Biological studies and identification of an intracellular location of their drug target” (J Med Chem, 2005).
# Legend:
# [1] = system: HL-60; assay: Percent apoptotic activity of compound in human acute myelocytic leukemia HL-60 cells at 10 uM for 16 h; assay type: functional
# Method in brief: (§1)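 Seeded at 3 × 10⁵ cells/mL and given compound at 10 µM final from ethanol stock (vehicle 1% ethanol) for 16 h. Cytospin, RapiDiff staining, then ~300 cells counted by light microscopy (shrinkage, blebbing, nuclear condensation/fragmentation) for percent apoptosis.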
# [2] = system: K562; assay: Percent apoptotic activity of compound in chronic myelogenous leukemia K562 cells at 10 uM for 16 h; assay type: functional, Homo sapiens; method in brief: as §1
# [3] = system: NCI-H460; assay: In vitro cytotoxic activity of compound against human lung carcinoma (NCI-H460) cell lines by sulforhodamine B (SRB) assay; assay type: functional, cell-based
# Method in brief: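 NCI-H460 seeded at 3 × 10³ cells/well, 24 h at 37 °C, then 24 h drug exposure at 10 decreasing concentrations (200–0.5 µM; drug in 10% DMSO in water; at least eight replicates each). PBS washes, 48 h recovery, TCA fixation, sulforhodamine B staining, bound dye read at 540 nm. IC50 (± SD) from sigmoidal curve fitting.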
# [4] = In vitro cytotoxic activity of compound against (MesSa) human uterine sarcoma cells by sulforhodamine B (SRB) assay; assay type: functional, cell-based
# Method in brief: (§2)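 Seeded at 1 × 10⁴ cells/well and grown 24 h at 37 °C; LoVo in Ham's F12, MesSa in McCoy's 5A, with 10% heat-inactivated FCS. Exposed 24 h to 10 decreasing concentrations (200–0.5 µM; dissolved in 10% DMSO in water; at least eight replicates each). Washed, 48 h recovery, TCA fixation, sulforhodamine B staining, OD 540 nm. IC50 (± SD) by sigmoidal curve fitting.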
# [5] = system: HT-29; assay: In vitro cytotoxic activity of compound against human colon adenocarcinoma (HT-29) cell line by sulforhodamine B (SRB) assay; assay type: functional, cell-based
# [6] = system: M109; assay: In vitro cytotoxic activity of compound against (M109) mouse lung carcinoma cells by sulforhodamine B (SRB) assay; assay type: functional, cell-based
# [7] = system: LoVo; assay: In vitro cytotoxic activity of compound against (LoVo) human colon adenocarcinoma cells by sulforhodamine B (SRB) assay; assay type: functional, cell-based; method in brief: as §2
# [8] = system: Mus musculus; assay: Effect (30 mg/kg; i.p.) on hematology parameter of BALB/c mice as per the qdx8 schedule; assay type: functional
# Method in brief: (§3)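 Male Balb/c mice (5-6 weeks old, about 20 g), five per group, dosed ip once daily for 8 consecutive days at 30 mg/kg. Vehicle: Cremophor EL 1:1 with ethanol, then diluted 1:4 in PBS, 10 mL/kg. Vehicle-only control group. Body weight recorded. 24 h after the last dose, retro-orbital blood was taken under CO2 into heparin. RBC, WBC and PLT counted on a cell analyzer. ANOVA and Student's t test.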
# [9] = system: Mus musculus; assay: Effect (30 mg/kg; i.p.) on body weight of BALB/c mice according to the qdx8 schedule; initial weight=21.02 grams; assay type: functional; method in brief: as §3
SMILES,Apoptotic Activity [1] [%],Apoptotic Activity [2] [%],also measured
CCCCCC(=O)OC1=C(c2cccc3ccccc23)Oc2ccccc2[N+]2=C1CC=C2,0,0,
CCN(CC)C(=O)OC1=C(c2cccc3ccccc23)Sc2ccccc2[N+]2=C1CC=C2,12,7,
COc1ccc(C2=C(OC(=O)c3ccncc3)C3=[N+](C=CC3)c3ccccc3S2)cc1,31,32,
CCOC(=O)c1ccc2c(c1)OC(c1cccc3ccccc13)=C(OC(=O)N(C)C)C1=[N+]2C=CC1,49,50,
CC(=O)OC1=C(c2cccc3ccccc23)Oc2ccccc2[N+]2=C1CC=C2,42,43,
CN(C)C(=O)OC1=C(c2cccc3ccccc23)Oc2cc(C(=O)O)ccc2-n2cccc21,0,0,
CCCCC(=O)OC1=C(c2cccc3ccccc23)Oc2ccccc2[N+]2=C1CC=C2,0,0,
CN(C)C(=O)OC1=C(c2ccc3ccccc3c2)Oc2ccccc2[N+]2=C1CC=C2,0,0,
COc1ccc(C2=C(OC(=O)N(C)C)C3=[N+](C=CC3)c3ccccc3S2)cc1,<10,<10,
CN(C)C(=O)OC1=C(c2cccc3ccccc23)Sc2ccccc2[N+]2=C1CC=C2,40,39,
CC(=O)OC1=C(c2cccc3ccccc23)Sc2ccccc2[N+]2=C1CC=C2,39,41,
O=C(OC1=C(c2cccc3ccccc23)Sc2ccccc2[N+]2=C1CC=C2)c1ccncc1,55,27,
CN(C)C(=O)OC1=C(c2cccc3ccccc23)Oc2ccccc2[N+]2=C1CC=C2,44,48,IC50 [3]: 1.7 µM; IC50 [4]: 7.1 µM; IC50 [5]: 1.9 µM; IC50 [6]: 1.8 µM; IC50 [7]: 9.2 µM; PLT [8]: 354 10E3/mm3; RBC [8]: 9.45 10E6/mm3; WBC [8]: 7.03 10^3/mm³; Weight [9]: 20.8 g
CC(=O)OC1=C(c2ccccc2)Oc2ccccc2[N+]2=C1CC=C2,0,0,
